Screening data deposited in PubChem by several laboratories.
Only some compounds are listed: those with a hit (about 3.7% of all), similar ones and a draw of the others.
CHOP UPR activ: activators of apoptotic CHOP UPR arm, primary screen, cell-based, CHO-CHOP luciferase reporter, luminescence, uHTS | activation, % at 10 µM | 330,000 compounds, 0.34% hits | UPR activation; percent of tunicamycin response over DMSO baseline | AID 449763, 2010;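 active means at 10 µM dose, activation of 40% or more, normalized to positive control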;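 further: 100% = tunicamycin at 10 µg/mL and 0% = DMSO alone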
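Evaluation: % reporter activation, DMSO baseline versus tunicamycin full activation; System: CHO-CHOP luciferase reporter cell line; Input: 500 cells/well; Incubation: 6 h compound treatment, 37 °C; Measured by: Steady-Glo luciferase luminescence; Dosing: one dose, 10 µM in 0.5% DMSO; Buffer or medium: F12 medium, 10% FBS; Benchmarks: positive tunicamycin 10 µg/mL, negative DMSO alone.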
Mdm2-MdmX inh: inhibitors of human Mdm2-MdmX association, primary screen, cell-based, luminescence, split luciferase, SaOS-2, uHTS; Protein Mdm4 (Homo sapiens) + E3 ubiquitin-protein ligase Mdm2 (Homo sapiens), …; SaOS-2 split-luciferase Mdm2/MdmX complementation; inhibition, % at 8 µM; 330,000 compounds, 3% hits;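 active means inhibition of at least 50% at 8 µM in the primary screen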
Target sequence (O15151 whole entry, looked up): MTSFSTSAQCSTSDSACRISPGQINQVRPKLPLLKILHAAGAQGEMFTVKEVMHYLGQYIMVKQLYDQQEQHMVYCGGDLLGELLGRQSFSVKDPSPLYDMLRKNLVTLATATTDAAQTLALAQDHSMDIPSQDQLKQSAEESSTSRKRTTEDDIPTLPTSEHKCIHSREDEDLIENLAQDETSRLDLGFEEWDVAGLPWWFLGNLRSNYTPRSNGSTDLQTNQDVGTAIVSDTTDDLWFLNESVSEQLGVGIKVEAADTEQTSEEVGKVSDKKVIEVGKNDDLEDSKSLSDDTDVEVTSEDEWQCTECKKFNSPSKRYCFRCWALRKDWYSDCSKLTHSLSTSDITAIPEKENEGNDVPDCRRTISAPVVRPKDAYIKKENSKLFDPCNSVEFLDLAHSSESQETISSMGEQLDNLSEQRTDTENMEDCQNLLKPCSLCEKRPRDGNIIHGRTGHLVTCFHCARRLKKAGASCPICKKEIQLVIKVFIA
Target sequence (Q00987 whole entry, looked up): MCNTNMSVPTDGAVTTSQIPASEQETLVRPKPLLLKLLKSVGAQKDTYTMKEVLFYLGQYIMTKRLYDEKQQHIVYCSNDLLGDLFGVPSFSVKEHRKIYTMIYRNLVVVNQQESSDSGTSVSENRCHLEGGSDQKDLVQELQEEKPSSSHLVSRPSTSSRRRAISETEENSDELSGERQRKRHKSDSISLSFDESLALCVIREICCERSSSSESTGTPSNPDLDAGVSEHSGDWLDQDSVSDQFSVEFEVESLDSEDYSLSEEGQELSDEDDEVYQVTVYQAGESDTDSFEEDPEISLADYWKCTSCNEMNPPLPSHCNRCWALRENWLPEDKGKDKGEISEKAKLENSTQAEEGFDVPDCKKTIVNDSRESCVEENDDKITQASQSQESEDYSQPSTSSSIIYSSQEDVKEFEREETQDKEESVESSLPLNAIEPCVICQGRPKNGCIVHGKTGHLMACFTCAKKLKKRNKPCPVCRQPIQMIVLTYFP
Beta2AR agonist: beta2AR agonists driving receptor internalization, primary screen, cell-based, FAP fluorogen, flow cytometry | Beta-2 adrenergic receptor (Homo sapiens), P07550 | Am2.2-beta2AR cells | response, % (concentration not given with the values) | 340,000 compounds, 0.43% hits;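 active means response above a set limit, near 3 SD of response in nonfluorescent compounds, cut at about 42% in these data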
Dynein cargo inh: inhibitors of GR-EGFP nuclear translocation, primary screen, dynein cargo transport inhibitor project, imaging, high-content, 3617.4 mouse cells. test concentration mostly 20 µM; stimulated with dexamethasone, 1 µM; hits give low values. z-score, hits read low. 220,000 compounds, 0.47% hits. AID 1381, 2008;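 active means plate z-score of nuclear minus cytoplasmic receptor signal below a set negative limit, without overly bright fluorescence or cell loss, cut at about -3.5 in these data, passing the limit was not always enough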;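 further: z-score of nuclear minus cytoplasmic ring GR-EGFP intensity difference per well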
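Buffer or medium – tet-free medium with charcoal-stripped serum · Signal – automated 10x imaging of fixed Hoechst-stained cells · Also added – dexamethasone agonist, 1.0 µM final, for 30 min · Incubation – induction 48 h, compound 1 h, agonist 30 min · Read-out – GR-EGFP nuclear translocation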
MDM2 E3 inh: MDM2-luciferase reporter signal enhancers, primary screen, MDM2 E3 ligase inhibitor project, cell-based, luminescence, 1536-well | AID 1230, 2008 | E3 ubiquitin-protein ligase Mdm2 (Homo sapiens), Q00987 | signal enhancement, % at 5 µM | cell-based MDM2 ubiquitination luciferase reporter, 2 h; 0 = plate control, 100 = twice control, blank-subtracted | 210,000 compounds, 0.11% hits;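 active means signal enhancement of 30% or more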;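 further: luminescence tracks abundance of the self-degrading MDM2-luciferase fusion protein; higher signal means inhibition of MDM2 E3 ligase activity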
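Timing – 2 h compound exposure at 37 °C · Assay system – mammalian cells stably expressing self-ubiquitinating, self-degrading MDM2 E3–luciferase fusion · Amount – 2000 cells seeded into each well · Measure – % luminescence enhancement versus blank-corrected plate control mean · Measured by – SteadyLite luminescence, 15 min reagent step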
XBP1 UPR activ: activators of adaptive XBP1 UPR arm, primary screen, cell-based, CHO-XBP1 luciferase reporter, luminescence, uHTS; IRE1-XBP1 UPR activation; percent of tunicamycin response, DMSO as zero; activation, % at 20 µM; 330,000 compounds, 0.33% hits;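 active means versus positive control, 20 µM dose yields 30% or more activation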;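 further: 100% = tunicamycin at 10 µg/mL and 0% = DMSO only wells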
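incubation = overnight seeding at 37 °C, 6 h compound treatment at 37 °C | assay system = CHO-XBP1 cells stably carrying IRE1-XBP1-driven luciferase reporter | input = 1000 cells per well | detection = luciferase luminescence | dosing = single point, 20 µM final compound, 1% DMSO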
Mdm2 MdmX conf: Mdm2-MdmX complex disruptors, retested hits, confirmation, luminescence, single concentration; 10,000 compounds, 55% hits; Mdm2-MdmX binding, luminescent assay; inhibition, % at 8 µM; shares compounds with Mdm2-MdmX inh; in the data active means inhibition above about 40%
FLuc counter: full-length luciferase signal inhibition, confirmation, counter-screen for Mdm2/MdmX interaction inhibitor project, cell-based, single concentration, SaOS-2. SaOS-2 full-length luciferase counterscreen, luminescence. inhibition, % at 8 µM. AID 504607, 2011. 6,200 compounds, 77% hits. shares compounds with Mdm2-MdmX inh;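 active means mean inhibition at 8 µM reaching about 37%, which flags the compound as non-specific, limit read from the data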;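 further: p53-null SaOS-2 cells with luciferase driven by a doxycycline-inducible promoter; compound on cells about two nights before reading with doxycycline added after day one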
Active calls of the source: *; nt = not tested or not shown.

SMILES	CHOP UPR activ	Mdm2-MdmX inh	Beta2AR agonist	Dynein cargo inh	MDM2 E3 inh	XBP1 UPR activ	Mdm2 MdmX conf	FLuc counter
CCc1ccc2nc(N=C(N)N)nc(C)c2c1	1.5	58.8*	-15.9	0.1	-43.0	-1.6	42.0*	81.8*
Cn1c(=O)n(CCOc2ccccc2Cl)c2ccccc21	0.7	-2.1	4.8	-0.354	-14.2	1.2	nt	nt
Cc1ccc(S(=O)(=O)N[C@H](C(=O)NCC2CCC(C(=O)O)CC2)C(C)C)cc1 (stereo partly specified)	1.1	14.8	-6.6	nt	nt	-3.5	nt	nt
COc1ccc(CCn2c(=N)c(C(=O)NCC3CCCO3)cc3c(=O)n4ccccc4nc32)cc1 (stereo unspecified)	1.0	11.9	18.9	nt	nt	-0.3	nt	nt
COc1ccc(-c2c3c(nc4sc5c(Cl)nc(C)nc5c24)CCC3)cc1	27.6	98.9*	29.6	0.383	-6.5	4.0	-20.8	nt
Cn1ncc2c(N3CCN(c4ccc(Cl)c(Cl)c4)CC3)ncnc21	1.6	92.3*	5.3	0.684	-45.7	-0.2	74.2*	98.9*
O=C(NC(Nc1nc2ccc([N+](=O)[O-])cc2s1)(C(F)(F)F)C(F)(F)F)c1cccnc1	1.0	100.2*	20.7	0.0178	-3.1	0.3	94.2*	22.4
CC(C)OCCCNC(=O)c1c(N)n(/N=C/c2ccccn2)c2nc3ccccc3nc12	4.8	64.4*	-3.6	-0.657	-22.7	20.1	52.0*	63.2*
CC(CCc1ccccc1)NCc1cccc2ccccc12 (stereo unspecified)	1.3	-26.2	-1.2	nt	nt	-3.7	nt	nt
CC1CCN(S(=O)(=O)c2ccc3c(c2)C(=NO)c2cc(S(=O)(=O)N4CCC(C)CC4)ccc2-3)CC1	-9.6	100.3*	8.8	1.87	9.7	-12.4	100.2*	-0.4
Cc1cccc(NC(=O)c2cc(-c3ccc(C)c(C)c3O)n[nH]2)c1	3.4	53.4*	-3.0	nt	nt	1.6	-36.5	nt
Cc1cccc(C)c1NC(=S)NCc1ccncc1	-0.9	2.5	1.2	-0.981	-0.8	-2.4	nt	nt
Cc1ccc(NC(=O)c2nc[nH]c2C(=O)NCCCCCCNC(=O)c2[nH]cnc2C(=O)Nc2ccc(C)cc2)cc1	3.3	69.7*	-4.2	nt	nt	10.2	11.4	nt
COC(=O)c1cc(S(=O)(=O)C(C)C)c(S(C)=O)s1 (stereo unspecified)	2.2	50.8*	-8.7	-1.49	-2.8	-5.8	36.2	38.8*
Cc1cccc(OCCn2c(NC(=O)c3ccco3)nc3ccccc32)c1	0.6	51.0*	-13.2	-0.902	-11.0	7.1	40.7*	59.3*
CC(C)(C)c1ccc(/C=C2\SC(=O)N(CCNC(=O)c3cccc(S(=O)(=O)N4CCOCC4)c3)C2=O)cc1	-3.1	70.0*	6.0	-0.4	-43.3	-6.5	75.9*	86.1*
COc1ccc(-[n+]2c(C)cc(/C=C3\Sc4ccccc4N3C)cc2C)cc1	28.8	83.0*	nt	-6.07	-49.4	2.0	77.5*	16.4
CC1CC2(NC(=O)NC2=O)C(C)CN1C (stereo unspecified)	-0.6	4.1	-0.2	-0.655	-12.1	8.4	nt	nt
Cc1oc(CN2CCOCC2)cc1C(=O)O	-0.3	-41.8	-0.1	0.282	-8.3	0.3	nt	nt
CC(C)Oc1ccc(CNC(=O)CC(c2ccccc2)c2cc(Cl)ccc2O)cc1 (stereo unspecified)	0.3	-2.4	3.7	1.56	3.4	-1.4	nt	nt
COc1ccc([N+](=O)[O-])cc1NCc1ccccc1	2.6	70.4*	-0.1	0.811	-7.0	4.5	39.0	98.2*
O=C(CN1C(=O)NC2(CCc3ccccc32)C1=O)NCc1cccc(C(F)(F)F)c1 (stereo unspecified)	-2.3	-5.6	2.5	nt	nt	4.7	nt	nt
Nc1nnn(CC(=O)N/N=C/c2cccc(Cl)c2)n1	0.3	-31.5	-5.9	2.64	-6.5	-0.6	nt	nt
CCCC1(c2ccccc2)NC(=O)N(CC(=O)NCC2COc3ccccc3O2)C1=O (stereo unspecified)	1.8	6.1	-0.4	nt	nt	-4.1	nt	nt
CC(O)CCc1ccc(O)cc1 (stereo unspecified)	-2.3	4.2	-2.0	0.909	-2.5	1.9	nt	nt
SMILES	CHOP UPR activ	Mdm2-MdmX inh	Beta2AR agonist	Dynein cargo inh	MDM2 E3 inh	XBP1 UPR activ	Mdm2 MdmX conf	FLuc counter
Oc1ccc(O)c(/C(=N/Nc2ccccc2)c2ccccc2)c1	-0.7	4.1	nt	nt	nt	1.7	nt	nt
CCN(CC)c1ccc(NC(=O)c2ccc3c(c2)c(C)c(C)n3C)cc1	1.5	61.4*	14.9	0.384	16.6	5.0	48.2*	71.5*
Cc1ccc(C)c(C(=O)Nc2cc(C)nn2-c2nc(C)cc(C)n2)c1	1.0	57.4*	-2.3	0.361	-2.3	5.5	38.6	59.6*
Nc1ccn([C@@H]2O[C@H](CO)[C@@H](O)C2O)c(=O)n1 (stereo partly specified)	-0.9	65.1*	-2.3	nt	nt	-6.2	70.0*	46.6*
CC1Nc2ncnc(N3CCc4ccccc4C3)c2N(Cc2ccc(Br)cc2)C1=O (stereo unspecified)	1.8	53.5*	0.1	nt	nt	3.4	40.0	58.5*
CC(=O)n1c2ccccc2c2ccccc21	-1.9	1.9	-2.8	0.0226	-9.8	1.9	nt	nt
COc1ccc(-c2ccc(SCC(=O)N3CCN(c4ccccc4)CC3)nn2)cc1	-0.8	52.3*	6.8	-0.0974	-0.8	2.7	10.2	nt
O=C(Nc1ccc(F)cc1)OCCOc1ccc([N+](=O)[O-])cc1	0.3	12.9	-5.0	0.568	-4.8	-7.5	nt	nt
CCCN(CCC)CCCNC(=O)c1cc2c(=O)n(CC)c3ccccc3c2s1	0.4	71.0*	13.3	nt	nt	-2.2	57.6*	58.9*
CC(C)(C)OC(=O)C[C@@H]1C/C=C\C[C@@H](CC(=O)N(CCO)Cc2ccccc2)C(=O)NC[C@H](c2ccccc2)OC1=O	2.1	59.9*	23.2	nt	nt	-0.8	40.4*	70.7*
CC(=O)N1N=C(c2cccc(Cl)c2)OC1c1cccc([N+](=O)[O-])c1 (stereo unspecified)	0.4	65.4*	4.1	0.578	-15.0	-2.4	-14.7	nt
